The source made the active and inactive calls. The rule behind the calls is not given here.
Columns and labels:
SK-OV-3 [1] = assay: Cytotoxicity against human SKOV3 cells at 10 uM incubated for 1 hr followed by incubation in compound-free medium for 72 hrs by MTT assay; type: functional
Procedure, shortened: (§1)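 SK-OV-3 cells plated overnight at 5000 cells/well; exposed to compound (up to 10 μM), then medium replaced with drug-free medium for 72 h; MTT added 2 h, formazan read at 490 nm; % cytotoxicity = (OD untreated − OD treated)/OD untreated × 100.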

HT-29 [2] = assay: Inhibition of cell proliferation of human HT-29 cells at 1 uM after 96 to 120 hrs by CellTiter assay; type: functional
[3] = Drug metabolism in fetal bovine serum assessed as compound hydrolysis at 1 uM after 12 hrs by HPLC analysis
[4] = Drug uptake in doxorubicin-resistant human SKOV3 cell cytoplasm at 5 uM after 1 hr by confocal microscopic analysis; type: ADME, cell-based; details: sk-ov-3, 1 h
Procedure, shortened: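 Coverslip-grown SK-OV-3 cells (seeded overnight, EMEM) treated with 5 μM compound in opti-MEM for 1 h at 37 °C, PBS-washed three times, mounted and imaged by laser scanning confocal microscopy using rhodamine and phase contrast channels for Dox fluorescence.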

MDA-MB-468 [5] = assay: Growth inhibition of human MDA-MB-468 cells at 1 uM after 96 hrs by CellTiter assay; type: functional, cell-based
MDA-MB-361 [6] = assay: Inhibition of cell proliferation of human MDA-MB-361 cells at 1 uM after 96 to 120 hrs by CellTiter assay; type: functional
SK-OV-3 [7] = assay: Inhibition of cell proliferation of human SKOV3 cells at 1 uM after 96 to 120 hrs by CellTiter assay; type: functional
[8] = biological target: DNA topoisomerase 2-alpha (Homo sapiens) (UniProt P11388); assay: Inhibition of topoisomerase 2-mediated KDNA decatenation at 15 to 20 uM after 30 mins by gel electrophoretic analysis
Procedure, shortened: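 Eukaryotic Topo II decatenation of kDNA (0.1 μg) in Tris-HCl 50 mM pH 8.0, NaCl 150 mM, MgCl2 10 mM, DTT 0.5 mM, ATP 2 mM with compound at 1–25 μM final, 30 min at 37 °C; stopped with sarkosyl buffer; products resolved on 1% agarose with ethidium bromide.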

HT-29 [9] = assay: Inhibition of cell proliferation of human HT-29 cells at 1 uM by CellTiter assay; type: functional, cell-based; details: TDE = time-dependent effect
SK-OV-3 [10] = assay: Inhibition of cell proliferation of human SKOV3 cells at 1 uM by CellTiter assay; type: functional, cell-based; details: TDE = time-dependent effect
MDA-MB-468 [11] = assay: Inhibition of cell proliferation of human MDA-MB-468 cells at 1 uM after 96 to 120 hrs by CellTiter assay; type: functional
[12] = Drug metabolism in human CCRF-CEM cells assessed as compound hydrolysis at 1 uM after 12 hrs by HPLC analysis; type: ADME, cell-based; details: read-out: Drug metabolism
Procedure, shortened: (§2)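 CCRF-CEM cells grown in serum-free RPMI, exposed to 1 μM compound 4 h at 37 °C, then moved to drug-free serum-free RPMI for set times; pellets washed with ice-cold PBS, extracted with methanol/chloroform/isopropanol (4:3:1), filtered; parent and released Dox quantified by HPLC at 490 nm.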

HT-29 [13] = assay: Growth inhibition of human HT-29 cells at 1 uM after 96 hrs by CellTiter assay; type: functional, cell-based
SK-OV-3 [14] = assay: Growth inhibition of human SKOV3 cells at 1 uM after 96 hrs by CellTiter assay; type: functional, cell-based
[15] = Drug metabolism in fetal bovine serum assessed as compound hydrolysis at 1 uM after 48 hrs by HPLC analysis
SK-OV-3 [16] = assay: Cytotoxicity against human SKOV3 cells at 5 to 10 uM by MTT assay relative to doxorubicin; type: functional; procedure, shortened: as §1
[17] = Cellular uptake in doxorubicin-resistant human SKOV3 cells at 5 uM incubated for 1 hr followed by incubation with fresh media for 24 hrs measured by confocal microscopic analysis; type: ADME, cell-based, Cytoplasm; details: sk-ov-3, 1 h
Procedure, shortened: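 SK-OV-3 cells seeded overnight on coverslips in EMEM, exposed to 5 μM compound in opti-MEM for 1 h at 37 °C, washed, then kept in fresh serum-containing medium 24 h; PBS-washed and imaged by laser scanning confocal microscopy, rhodamine and phase contrast channels.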

[18] = Half life in fetal bovine serum at 1 mM by HPLC analysis; type: ADME, cell-free, Bos taurus; details: cattle
Procedure, shortened: (§3)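 Compound (50 μL of 1 mM DMSO stock) incubated in 1 mL of 100% FBS or PBS pH 7.0 at 37 °C with shaking; aliquots taken from 10 min to 96 h, diluted with water, analysed by HPLC at 490 nm; peak areas give % remaining and % released Dox.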

SK-OV-3 [19] = assay: Cytotoxicity against human SKOV3 cells at > = 100 nM after 72 hrs by MTT assay; type: functional, cell-based; procedure, shortened: as §1
SK-OV-3 [20] = assay: Cellular uptake in doxorubicin-resistant human SKOV3 cells at 5 uM after 30 mins by FACS analysis relative to doxorubicin; type: ADME, cell-based; details: sk-ov-3, 0.5 h
Procedure, shortened: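 SK-OV-3 cells plated overnight in EMEM (2 × 10^5 cells/well); compound 5 μM added in opti-MEM, 30 min at 37 °C; cells trypsinized, PBS-washed, analysed by flow cytometry on FL2 channel; mean fluorescence of 10000 cells; triplicate.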

CCRF-CEM [21] = assay: Growth inhibition of human CCRF-CEM cells at 1 uM after 96 hrs by CellTiter assay; type: functional, cell-based
CCRF-CEM [22] = assay: Inhibition of cell proliferation of human CCRF-CEM cells at 1 uM by CellTiter assay; type: functional, cell-based; details: TDE = time-dependent effect
[23] = Drug metabolism in human CCRF-CEM cells assessed as compound hydrolysis at 1 uM after 48 hrs by HPLC analysis; type: ADME, cell-based; details: read-out: Drug metabolism; procedure, shortened: as §2
CCRF-CEM [24] = assay: Inhibition of cell proliferation of human CCRF-CEM cells after 96 hrs by CellTiter assay; type: functional, cell-based
MDA-MB-468 [25] = assay: Inhibition of cell proliferation of human MDA-MB-468 cells at 1 uM by CellTiter assay; type: functional, cell-based; details: TDE = time-dependent effect
[26] = Half life in PBS at 1 mM by HPLC analysis; type: physicochemical; procedure, shortened: as §3
MDA-MB-468 [27] = assay: Inhibition of cell proliferation of human MDA-MB-468 cells at 1 uM after 120 hrs by CellTiter assay; type: functional; details: MDA-MB-468, 120 h
[28] = Chemical stability of the compound in pH 8, reaction buffer containing Tris-HCl, NaCl, MgCl2, dithiothreitol and ATP; type: physicochemical
Procedure, shortened: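 Compound held in Topo II reaction buffer (Tris-HCl 50 mM pH 8.0, NaCl 150 mM, MgCl2 10 mM, DTT 0.5 mM, ATP 2 mM) without enzyme; hydrolysis followed by HPLC.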

MDA-MB-361 [29] = assay: Growth inhibition of human MDA-MB-361 cells at 1 uM after 96 hrs by CellTiter assay; type: functional, cell-based
MDA-MB-361 [30] = assay: Inhibition of cell proliferation of human MDA-MB-361 cells at 1 uM by CellTiter assay; type: functional, cell-based; details: TDE = time-dependent effect
CCRF-CEM [31] = assay: Drug metabolism in human CCRF-CEM cells assessed as doxorubicin formation at 1 uM by HPLC analysis; type: ADME, cell-based; details: TDE = time-dependent effect; procedure, shortened: as §2
Serum = assay: Binding affinity to serum proteins in fetal bovine serum at 1 mM; type: ADME, cell-free, Bos taurus; details: cattle, 1000 µM
CCRF-CEM [32] = assay: Inhibition of cell proliferation of human CCRF-CEM cells at 1 uM after 96 to 120 hrs by CellTiter assay; type: functional

Sequence of DNA topoisomerase 2-alpha (Homo sapiens) (P11388 whole entry): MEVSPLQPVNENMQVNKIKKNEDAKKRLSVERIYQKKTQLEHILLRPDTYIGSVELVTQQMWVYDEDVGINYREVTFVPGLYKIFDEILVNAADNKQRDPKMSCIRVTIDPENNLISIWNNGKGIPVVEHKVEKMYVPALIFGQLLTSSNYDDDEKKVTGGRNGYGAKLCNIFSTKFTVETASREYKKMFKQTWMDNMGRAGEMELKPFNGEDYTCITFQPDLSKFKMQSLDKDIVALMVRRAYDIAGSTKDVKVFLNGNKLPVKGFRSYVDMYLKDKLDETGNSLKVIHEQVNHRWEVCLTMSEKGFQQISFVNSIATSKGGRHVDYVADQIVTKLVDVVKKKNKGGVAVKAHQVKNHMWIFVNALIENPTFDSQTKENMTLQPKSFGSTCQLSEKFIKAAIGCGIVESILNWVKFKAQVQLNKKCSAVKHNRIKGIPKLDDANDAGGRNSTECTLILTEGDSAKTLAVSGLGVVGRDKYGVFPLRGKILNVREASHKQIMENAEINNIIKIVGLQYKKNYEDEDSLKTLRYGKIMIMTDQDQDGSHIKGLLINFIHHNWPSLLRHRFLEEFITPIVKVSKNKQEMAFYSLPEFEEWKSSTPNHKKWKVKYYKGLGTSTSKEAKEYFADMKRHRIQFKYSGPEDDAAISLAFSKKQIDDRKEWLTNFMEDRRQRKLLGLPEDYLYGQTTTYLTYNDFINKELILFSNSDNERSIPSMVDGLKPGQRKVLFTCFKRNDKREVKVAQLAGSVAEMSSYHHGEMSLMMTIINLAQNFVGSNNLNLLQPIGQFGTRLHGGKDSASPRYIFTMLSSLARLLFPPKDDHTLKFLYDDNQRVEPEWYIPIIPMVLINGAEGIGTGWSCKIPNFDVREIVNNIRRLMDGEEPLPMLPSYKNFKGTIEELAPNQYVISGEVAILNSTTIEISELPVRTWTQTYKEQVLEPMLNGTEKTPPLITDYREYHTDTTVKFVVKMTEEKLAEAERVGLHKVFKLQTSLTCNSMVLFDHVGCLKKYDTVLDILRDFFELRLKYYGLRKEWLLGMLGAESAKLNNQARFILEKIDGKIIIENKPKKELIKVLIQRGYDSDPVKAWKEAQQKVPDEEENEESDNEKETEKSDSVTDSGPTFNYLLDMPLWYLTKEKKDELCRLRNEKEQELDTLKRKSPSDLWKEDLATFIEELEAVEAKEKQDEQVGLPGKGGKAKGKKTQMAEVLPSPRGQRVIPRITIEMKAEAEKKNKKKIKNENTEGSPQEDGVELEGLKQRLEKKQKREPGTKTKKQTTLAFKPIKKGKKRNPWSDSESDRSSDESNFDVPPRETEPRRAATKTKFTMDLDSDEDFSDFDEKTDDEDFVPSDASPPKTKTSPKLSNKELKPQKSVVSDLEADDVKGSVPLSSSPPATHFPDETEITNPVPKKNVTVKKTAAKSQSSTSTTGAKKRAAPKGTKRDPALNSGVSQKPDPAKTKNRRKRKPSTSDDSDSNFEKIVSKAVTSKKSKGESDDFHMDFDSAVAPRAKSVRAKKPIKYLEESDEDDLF

In the case of `CCCCCCCCCCCCCCNC(=O)CCC(=O)OCC(=O)[C@]1(O)Cc2c(O)c3c(c(O)c2[C@@H](O[C@H]2C[C@H](N)[C@H](O)[C@H](C)O2)C1)C(=O)c1c(OC)cccc1C3=O`, the Activity (SK-OV-3 [1]) is reported as 67.1%, the inhibition at 1 µM (HT-29 [2]) is reported as 60% and the metabolised at 12 h, 1 µM [3] is reported as 20%. The Drug uptake [4] was “Active”, the “growth inhibition (GI)” value (MDA-MB-468 [5]) was “Active” and the inhibition at 1 µM (MDA-MB-361 [6]) was 66%. For the same compound, the inhibition at 1 µM (SK-OV-3 [7]) was 54%, the inhibition [8] was “Active” and the inhibition (HT-29 [9]) was “tde”. The inhibition (SK-OV-3 [10]) was “tde”, the inhibition at 1 µM (MDA-MB-468 [11]) was 49% and the metabolised at 12 h, 1 µM [12] was > 75%. For the same compound, the “growth inhibition (GI)” value (HT-29 [13]) was “Active”, the “growth inhibition (GI)” value (SK-OV-3 [14]) was “Active” and the metabolised at 48 h, 1 µM [15] was 30%. The “fold change (FC)” value (SK-OV-3 [16]) was 1.4, the Drug uptake [17] was “Active” and the half-life at 1000 µM [18] was 8.3 h. For the same compound, the Activity (SK-OV-3 [19]) was “Active”, the “fold change (FC)” value (SK-OV-3 [20]) was 3 and the “growth inhibition (GI)” value (CCRF-CEM [21]) was “Active”. The inhibition (CCRF-CEM [22]) was “tde”, the metabolised at 48 h, 1 µM [23] was 98% and the IC50 (CCRF-CEM [24]) was 77 nM. The inhibition (MDA-MB-468 [25]) was “tde”, the half-life at 1000 µM [26] was 19.3 h and the inhibition at 1 µM (MDA-MB-468 [27]) was 70.2%. For the same compound, the Stability [28] was “Stable”, the “growth inhibition (GI)” value (MDA-MB-361 [29]) was “Active” and the inhibition (MDA-MB-361 [30]) was “tde”. The Drug metabolism (CCRF-CEM [31]) was “tde”, the PB (Serum) was “Not Active” and the inhibition at 1 µM (CCRF-CEM [32]) was 69%.

Source: ChEMBL document CHEMBL2021810, “Synthesis, anticancer activities, and cellular uptake studies of lipophilic derivatives of doxorubicin succinate” (J Med Chem, 2012)
